Where “and” joins values, the source holds several entries; their conditions need not be identical. Identical values can stand only once.
Tested on: HEK-293T
Assay: Multiplex assay against HEK293T
Format: toxicity, cell-based
Details: human
Method in brief: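 Phenotypes for tubulin, mitochondrial mass and membrane permeability are expressed as per cents of healthy-nucleus cells. Cells were stained live at seeding with Hoechst33342, BioTracker Green Microtubule Cytoskeleton Dye, MitoTracker Red and Annexin V Alexa Fluor 680, then imaged after compound addition on a CQ1 microscope at 37°C and 5% CO2. Machine-learning gating in CellPathfinder separated Hoechst high-intensity objects from normal cells, divided normal cells by nuclear state (healthy, pyknosed, fragmented) and divided pyknosed cells into mitotic or apoptotic.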

[1] = 12 h, 1 µM, compound concentration 1 uM
[2] = 12 h, 10 µM, compound concentration 10 uM
[3] = 24 h, 1 µM, compound concentration 1 uM
[4] = 24 h, 10 µM, compound concentration 10 uM
[5] = 48 h, 1 µM, compound concentration 1 uM
[6] = 48 h, 10 µM, compound concentration 10 uM

## CC(=O)Nc1cccc2c1c(Sc1ccc(Cl)cc1)c(C)n2CC(=O)O [AZD1981]
[1]
  Population Apoptotic (%): 37% and 60%
  Population Fragmented Nuclei (%): 6% and 5%
  Population Healthy Nuclei (%): 81% and 80%
  Population Hoechst High Intensity Objects (%): 6% and 8%
  Population Membrane Permeable-Phenotype (%): 0%
  Population Mitochondria Different-Phenotype (%): 46% and 57%
  Population Mitotic Cells (%): 62% and 40%
  Population Normal (%): 93% and 91%
  Population Pyknosed Nuclei (%): 11% and 13%
  Population Tubulin-Different-Phenotype (%): 28% and 18%
  Total Cell Count: 405 and 314
[2]
  Population Apoptotic (%): 38% and 60%
  Population Fragmented Nuclei (%): 8% and 6%
  Population Healthy Nuclei (%): 78% and 77%
  Population Hoechst High Intensity Objects (%): 7% and 15%
  Population Membrane Permeable-Phenotype (%): 0%
  Population Mitochondria Different-Phenotype (%): 44% and 60%
  Population Mitotic Cells (%): 61% and 39%
  Population Normal (%): 92% and 84%
  Population Pyknosed Nuclei (%): 12% and 15%
  Population Tubulin-Different-Phenotype (%): 29% and 26%
  Total Cell Count: 403 and 318
[3]
  Population Apoptotic (%): 20% and 54%
  Population Fragmented Nuclei (%): 9% and 7%
  Population Healthy Nuclei (%): 80%
  Population Hoechst High Intensity Objects (%): 2% and 9%
  Population Membrane Permeable-Phenotype (%): 0%
  Population Mitochondria Different-Phenotype (%): 33% and 42%
  Population Mitotic Cells (%): 79% and 45%
  Population Normal (%): 97% and 90%
  Population Pyknosed Nuclei (%): 9% and 11%
  Population Tubulin-Different-Phenotype (%): 23% and 16%
  Total Cell Count: 568 and 398
[4]
  Population Apoptotic (%): 40% and 59%
  Population Fragmented Nuclei (%): 7% and 8%
  Population Healthy Nuclei (%): 79% and 81%
  Population Hoechst High Intensity Objects (%): 4% and 12%
  Population Membrane Permeable-Phenotype (%): 0%
  Population Mitochondria Different-Phenotype (%): 28% and 45%
  Population Mitotic Cells (%): 59% and 40%
  Population Normal (%): 95% and 87%
  Population Pyknosed Nuclei (%): 13% and 9%
  Population Tubulin-Different-Phenotype (%): 25% and 19%
  Total Cell Count: 526 and 387
[5]
  Population Apoptotic (%): 21% and 38%
  Population Fragmented Nuclei (%): 15% and 13%
  Population Healthy Nuclei (%): 78% and 79%
  Population Hoechst High Intensity Objects (%): 1% and 3%
  Population Membrane Permeable-Phenotype (%): 1%
  Population Mitochondria Different-Phenotype (%): 18% and 20%
  Population Mitotic Cells (%): 78% and 61%
  Population Normal (%): 98% and 96%
  Population Pyknosed Nuclei (%): 6%
  Population Tubulin-Different-Phenotype (%): 10% and 12%
  Total Cell Count: 908 and 570
[6]
  Population Apoptotic (%): 37% and 33%
  Population Fragmented Nuclei (%): 14% and 16%
  Population Healthy Nuclei (%): 78%
  Population Hoechst High Intensity Objects (%): 2% and 4%
  Population Membrane Permeable-Phenotype (%): 0%
  Population Mitochondria Different-Phenotype (%): 18% and 26%
  Population Mitotic Cells (%): 62% and 66%
  Population Normal (%): 97% and 95%
  Population Pyknosed Nuclei (%): 7% and 5%
  Population Tubulin-Different-Phenotype (%): 11%
  Total Cell Count: 751 and 556

## Cc1c(CC(=O)O)c2cccnc2n1Cc1ccc(S(C)(=O)=O)cc1C(F)(F)F [FEVIPIPRANT]
[1]
  Population Apoptotic (%): 27% and 41%
  Population Fragmented Nuclei (%): 6% and 7%
  Population Healthy Nuclei (%): 83% and 79%
  Population Hoechst High Intensity Objects (%): 5% and 7%
  Population Membrane Permeable-Phenotype (%): 0%
  Population Mitochondria Different-Phenotype (%): 32% and 52%
  Population Mitotic Cells (%): 72% and 58%
  Population Normal (%): 94% and 92%
  Population Pyknosed Nuclei (%): 9% and 12%
  Population Tubulin-Different-Phenotype (%): 22% and 16%
  Total Cell Count: 471 and 370
[2]
  Population Apoptotic (%): 33% and 52%
  Population Fragmented Nuclei (%): 5% and 11%
  Population Healthy Nuclei (%): 80% and 75%
  Population Hoechst High Intensity Objects (%): 6% and 10%
  Population Membrane Permeable-Phenotype (%): 0%
  Population Mitochondria Different-Phenotype (%): 46% and 66%
  Population Mitotic Cells (%): 66% and 47%
  Population Normal (%): 93% and 89%
  Population Pyknosed Nuclei (%): 13% and 12%
  Population Tubulin-Different-Phenotype (%): 29% and 32%
  Total Cell Count: 417 and 303
[3]
  Population Apoptotic (%): 22% and 43%
  Population Fragmented Nuclei (%): 8% and 7%
  Population Healthy Nuclei (%): 81% and 82%
  Population Hoechst High Intensity Objects (%): 3% and 4%
  Population Membrane Permeable-Phenotype (%): 1% and 0%
  Population Mitochondria Different-Phenotype (%): 18% and 37%
  Population Mitotic Cells (%): 77% and 56%
  Population Normal (%): 96% and 95%
  Population Pyknosed Nuclei (%): 10%
  Population Tubulin-Different-Phenotype (%): 18% and 14%
  Total Cell Count: 637 and 457
[4]
  Population Apoptotic (%): 33% and 50%
  Population Fragmented Nuclei (%): 8% and 9%
  Population Healthy Nuclei (%): 80% and 81%
  Population Hoechst High Intensity Objects (%): 5% and 11%
  Population Membrane Permeable-Phenotype (%): 0%
  Population Mitochondria Different-Phenotype (%): 31% and 44%
  Population Mitotic Cells (%): 66% and 50%
  Population Normal (%): 94% and 88%
  Population Pyknosed Nuclei (%): 10% and 8%
  Population Tubulin-Different-Phenotype (%): 20%
  Total Cell Count: 499 and 334
[5]
  Population Apoptotic (%): 16% and 20%
  Population Fragmented Nuclei (%): 13% and 11%
  Population Healthy Nuclei (%): 79% and 82%
  Population Hoechst High Intensity Objects (%): 1% and 2%
  Population Membrane Permeable-Phenotype (%): 2% and 0%
  Population Mitochondria Different-Phenotype (%): 12% and 16%
  Population Mitotic Cells (%): 83% and 79%
  Population Normal (%): 98% and 97%
  Population Pyknosed Nuclei (%): 7% and 6%
  Population Tubulin-Different-Phenotype (%): 12% and 10%
  Total Cell Count: 1065 and 713
[6]
  Population Apoptotic (%): 29% and 45%
  Population Fragmented Nuclei (%): 14%
  Population Healthy Nuclei (%): 78% and 77%
  Population Hoechst High Intensity Objects (%): 4% and 7%
  Population Membrane Permeable-Phenotype (%): 0% and 1%
  Population Mitochondria Different-Phenotype (%): 24% and 22%
  Population Mitotic Cells (%): 70% and 55%
  Population Normal (%): 95% and 92%
  Population Pyknosed Nuclei (%): 7% and 8%
  Population Tubulin-Different-Phenotype (%): 14% and 17%
  Total Cell Count: 794 and 491

From ChEMBL document CHEMBL5724801, “EUbOPEN Chemogenomics Library - Multiplex” (2024)
